Hits are enriched below; roughly 2.6% of the tested compounds scored in any of these assays.
GRK2 aptamer HTS: inhibitors of human GRK2 displacing RNA aptamer | P25098 | 0.59% of 330,000 active | bead flow cytometry, FAM-aptamer displacement from GRK2 | inhibition of aptamer binding, % at 10 µM;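 active = inhibition of aptamer binding above 40%, roughly 3 SD of noise, on plates passing a quality check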;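 note: median bead fluorescence of bound FAM aptamer so fluorescent compounds give negative values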
Myeloid diff 2: myeloid differentiation induction | ER-HoxA9 myeloid progenitors, lysozyme-GFP differentiation, flow cytometry | calls only at 10 µM | 1% of 360,000 active | AID 624256;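 active = normalized GFP-positive differentiation at or above the plate's own cutoff, the solvent-only control mean plus 3 SD; inconclusive = no clear call, values can overlap the other calls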;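 note: cells exposed to compound for four days before flow analysis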
Rin1-Abl PPI inh: inhibitors of human Rin1-Abl protein interaction. P00519+Q13671. TR-FRET Rin1/Abl binding, biochemical. inhibition, % at 7.35 µM. 0.4% of 360,000 active; in the data active = inhibition above about 5%, passing the limit was not always enough
Rce1 inh: yeast Ras-converting enzyme inhibition | Q03530 | 0.27% of 290,000 active | calls only | yeast membranes, quenched prenylated peptide cleavage fluorescence;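 active = fall in fluorescence gain of 50% or more versus controls, with final raw signal at or below 3038400; inconclusive = same 50% fall but final raw signal above 3038400; inactive = fall in fluorescence gain under 50%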;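 note: plate controls were neutral control wells for no effect and wells lacking membranes for full effect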
Target sequence (Q03530 whole entry, looked up): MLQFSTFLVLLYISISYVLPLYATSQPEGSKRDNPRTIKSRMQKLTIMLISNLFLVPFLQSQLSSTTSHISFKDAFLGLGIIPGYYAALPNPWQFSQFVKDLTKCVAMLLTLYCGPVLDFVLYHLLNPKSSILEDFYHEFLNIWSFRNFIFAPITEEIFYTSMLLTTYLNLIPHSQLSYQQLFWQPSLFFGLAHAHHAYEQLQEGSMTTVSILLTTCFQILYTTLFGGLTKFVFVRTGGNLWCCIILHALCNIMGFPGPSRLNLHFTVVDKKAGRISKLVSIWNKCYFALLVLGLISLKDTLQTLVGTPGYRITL
SKN-1 block: C. elegans SKN-1 inhibition; C. elegans VP596 Pgst-4::GFP/RFP ratio, acrylamide-induced, 24 h; inhibition, % at 21.8 µM; 0.49% of 360,000 active; AID 624304;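 active = interference check ratio from 0.5 to 1.5 plus GFP to RFP signal ratio inhibition reaching or exceeding a fixed threshold, cut at about 30% in these data, passing the limit was not always enough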
T cell HTS: T cell immune modulation candidate. response (vesicle binding), % at 7 µM. 0.068% of 330,000 active. 2C CD8+ T cell-vesicle binding, flow cytometry; active compounds read low;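 active = response, share of CD8 T cells binding vesicles, and their 90th percentile fluorescence all below set limits, cut at about 80% in these data, passing the limit was not always enough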;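 note: values below 100% mean blocked vesicle binding to the CD8+ T cells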
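Assay system: 2C TCR transgenic mouse naive CD8+ T cells, MACS-purified | Read-out: CD8+ gate FL2 mean fluorescence as % of same-row positive control | Signal: High-throughput flow cytometry with anti-B7-1 and anti-CD8 staining | Timing: Binding step 1.5 h, 37 °C, antibody labelling 20 min, ice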
Myeloid diff CP1: myeloid differentiation induction; ER-HoxA9 myeloid progenitors, GFP/Mac1 double-positive flow; 2% of 2,300 active; calls only; shares compounds with Myeloid diff 2;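 active = share of green or green-and-red cells above 9 and 9% in run 1 or 4 and 3% in run 2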
GFP autofluor: counter-screen for myeloid differentiation promoters: compound fluorescence; fluorescence response, % (test concentration not listed); AID 651707; 7.4% of 2,300 active; shares compounds with Myeloid diff 2; ER-HoxA9 myeloid progenitors, no estrogen, GFP autofluorescence flow cytometry; vehicle wells 0%, positive control 100%;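 active = over 5% cells positive for green fluorescent reporter, or over 2% positive for both it and APC stain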;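 note: range taken on the double positive population between DMSO and positive control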
* marks the source's active call; other numbers are inactive results; i = inactive; ? = inconclusive; / = no result shown; + = active, no number.

SMILES | GRK2 aptamer HTS | Myeloid diff 2 | Rin1-Abl PPI inh | Rce1 inh | SKN-1 block | T cell HTS | Myeloid diff CP1 | GFP autofluor
COc1ccc(C2=NOC(Cn3nc(-c4ccccc4)cc3C(=O)NCc3cccs3)C2)cc1 (centres undefined) | 0 | i | 3 | / | -19 | 432 | i | 0
O=C(CCS(=O)(=O)c1ccc(Cl)cc1)Nc1nnc(-c2ccco2)o1 | 3 | + | 0 | i | 18 | 344 | i | 0
Cc1cccc(CNc2ncnc3ccc(-c4cccnc4)cc23)c1 | 0 | + | 1 | / | -6 | 566 | i | 0
CCOc1ccc(S(=O)(=O)NCc2cccnc2)c2ccccc12 | 0 | i | 2 | i | 5 | 330 | / | /
c1ccc(-c2noc(CC3CCCCC3)n2)nc1 | 0 | i | 0 | i | -8 | 538 | / | /
COc1ccc(NC(=O)C(OC(=O)c2cnccn2)c2ccccc2)cc1Cl (centres undefined) | 0 | i | 1 | i | 4 | 0 | / | /
CC[n+]1c(/C=C/c2ccc(OC)c(OC)c2)ccc2ccccc21 | 1 | + | -8 | i | -3 | 177 | i | 2
COC(=O)C1=C(C)N(Cc2ccccc2)C(=NCCc2cccnc2)N[C@H]1c1ccccc1 | 0 | i | -1 | i | 23 | 735 | / | /
Cc1cc(C(=O)COC(=O)Cc2n[nH]c(=O)c3ccccc23)c(C)n1-c1ccc2c(c1)OCO2 | 0 | + | -5 | i | -6 | 197 | i | 1
O=C(CN1CCN(Cc2ccccc2)CC1)NNC(=O)c1ccccc1 | 2 | i | 3 | / | 6 | 227 | i | 0
CC1=C(C(=O)Nc2ccccc2Cl)C(c2ccc(N(C)C)cc2)NC(=O)N1 (centres undefined) | 1 | + | 3 | i | 9 | 164 | i | 0
COc1cccc(Oc2c(C)oc3c(CN4CCCC4)c(O)ccc3c2=O)c1 | 0 | i | 1 | i | -11 | 290 | i | 0
Cc1ccc(CCNC(=O)CCNS(=O)(=O)c2ccc3c(c2)c(=O)n(C)c(=O)n3C)cc1 | 0 | i | 1 | i | -13 | 472 | / | /
CC(=O)Oc1ccc(-c2csc(Nc3ccc(S(N)(=O)=O)cc3)n2)cc1 | 1 | i | 3 | i | 3 | 188 | / | /
Cc1ccc(-c2csc(NC(=O)/C=C/c3cccs3)n2)cc1C | 0 | i | -2 | i | 3 | 80 | i | 0
O=C(NCCO)c1cccc(S(=O)(=O)N2CCCCC2)c1 | 0 | i | 4 | i | 3 | 721 | i | 0
COC(=O)Cc1[nH]nc2c1C1(C(=O)N(Cc3ccccc3)c3ccccc31)C(C#N)=C(N)O2 (centres undefined) | 0 | ? | 5 | i | -1 | 478 | / | /
CC(OC(=O)CCC(=O)c1ccc(Cl)s1)C(=O)NC1(C#N)CCCCC1 (centres undefined) | 1 | i | 2 | / | -8 | 512 | / | /
Oc1ccc2ccccc2c1C=Nc1ccccc1Br | 0 | i | -1 | i | -23 | 224 | i | 0
O=C(O)CN1C(=O)/C(=C/c2ccc(SCc3ccccc3)o2)SC1=S | / | i | -1 | / | -21 | / | i | 0
CCCCC(=O)NC(=S)NNC(=O)c1ccc(OC)cc1 | 3 | i | -7 | i | 10 | 356 | / | /
CC(=O)Oc1c(-c2ccc(Br)o2)oc2ccccc2c1=O | 2 | i | -2 | i | -1 | 147 | i | 1
CCOC(=O)c1sc(=S)n(CC)c1NC(=O)c1ccccc1 | 3 | i | 4 | i | -3 | 96 | / | /
COCCCNC(=O)C1CCC(=O)N(c2ccc3c(c2)OCO3)C1c1ccc(OC)cc1 (centres undefined) | 2 | i | 3 | i | 12 | 218 | i | 0
COc1cc2c(=O)n(Cc3ccccc3)c(=O)n(CC(=O)NCCc3ccccc3)c2cc1OC | 2 | + | 0 | i | -2 | 176 | i | 0
SMILES | GRK2 aptamer HTS | Myeloid diff 2 | Rin1-Abl PPI inh | Rce1 inh | SKN-1 block | T cell HTS | Myeloid diff CP1 | GFP autofluor
CC(=O)O[C@]1(C(C)=O)CC[C@H]2[C@@H]3C=C(Cl)C4=CC(=O)CC[C@]4(C)[C@H]3CC[C@@]21C | 1 | i | -2 | i | 6 | 389 | i | 0
Cc1ccnc(NC(=O)CCC(=O)N(CC(=O)NCCc2ccccc2)c2ccc(F)cc2)c1 | 0 | i | -1 | i | 6 | 188 | / | /
N#CCC(=O)Nc1ccc(C(=O)OC(C(=O)Nc2cc(C(F)(F)F)ccc2Cl)c2ccccc2)cc1 (centres undefined) | 1 | + | -4 | i | -3 | 175 | i | 1
COCC(=O)N(C)C[C@H]1N[C@@](C)(C(=O)OC)[C@H]2C(=O)N(Cc3ccccc3)C(=O)[C@@H]12 | 0 | i | -1 | / | 5 | 215 | / | /
CCN(CC)CCN(C(=O)c1ccc(N2C(=O)CCC2=O)cc1)c1nc2cc3c(cc2s1)OCCO3 | 0 | + | 1 | i | 3 | 56 | i | 0
NC(=O)CC(NC(=O)Cc1ccc(Cl)cc1)c1ccc(NC2CCCCC2)c([N+](=O)[O-])c1 (centres undefined) | 2 | i | -4 | i | 3 | i | i | 0
COC(=O)C(C)Sc1nnc2n(-c3cccc(C)c3)c(=O)c3c4c(sc3n12)CCCC4 (centres undefined) | 0 | i | 1 | i | 11 | 424 | i | 0
C/C(CC(=O)Nc1ccc(C)c(Cl)c1)=N\NC(=O)C1CCCCC1 | 0 | i | -2 | i | 10 | 129 | / | /
O=C(O)c1ccc(N2CCc3ccccc32)c([N+](=O)[O-])c1 | 0 | i | 1 | i | 2 | / | / | /
CCCN(C)C[C@@H]1OCc2cnnn2CCCC(=O)N([C@H](C)CO)C[C@H]1C | / | i | 2 | / | -7 | / | / | /
Cc1sc2ncnc(NCCc3ccc(S(N)(=O)=O)cc3)c2c1C | 1 | i | 0 | i | -8 | 320 | i | 0
Cc1cc(=O)n2c3ccccc3n(CC(O)CN3CCCCC3)c2c1C#N (centres undefined) | 0 | + | 6 | i | 2 | 153 | i | 0
Cc1cccn2cc(COc3ccc(-c4ccccc4)cc3)nc12 | / | + | -6 | i | 24 | / | + | 1
CN(C)S(=O)(=O)c1cccc(NC(=O)c2cccc(S(=O)(=O)N3CCCCCC3)c2)c1 | / | + | 2 | / | -5 | / | i | 0
CC(C(=O)NNS(=O)(=O)c1cccc(C(F)(F)F)c1)n1nnc(N2CCOCC2)n1 (centres undefined) | 1 | + | -1 | / | 0 | i | i | 0
CC[C@@]1(C(=O)OC)N[C@H](CN(C)C(=O)C2CCCCC2)[C@@H]2C(=O)N(C)C(=O)[C@@H]21 | 0 | i | -1 | / | -12 | 164 | i | 0
COc1cc(CSc2nnnn2-c2ccc(C)cc2)cc(OC)c1OC | 0 | i | 1 | i | 0 | 840 | i | 0

Source: PubChem (several laboratories)
